Like-named read-outs stand apart in the source and are kept apart here. One block for each molecule: values may come before it.
Key:
[1] = target: PDE4B2B (Homo sapiens, UniProt Q07343); assay: PDE enzymatic assay with 3H-cAMP or 3H-cGMP as substrates; assay type: biochemical; conditions: IC50, PDE4B2B (152–528)
In short: (§1)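 Recombinant PDE catalytic domains incubated at room temperature for 15 min in 20 mM Tris.HCl pH 7.5, 10 mM MgCl2, 0.5 mM DTT, with 3H-cAMP or 3H-cGMP at 20–40k cpm/assay. Stopped with 0.2 M ZnSO4. Product precipitated with 0.2 N Ba(OH)2. Unreacted substrate in supernatant counted by liquid scintillation. Nine inhibitor concentrations tested. Rolipram served as reference.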

[2] = target: PDE2A3 (580–941) (Homo sapiens, UniProt O00408); assay: as above; assay type: biochemical
PDE2A3 (580–941), sequence (O00408 580-941): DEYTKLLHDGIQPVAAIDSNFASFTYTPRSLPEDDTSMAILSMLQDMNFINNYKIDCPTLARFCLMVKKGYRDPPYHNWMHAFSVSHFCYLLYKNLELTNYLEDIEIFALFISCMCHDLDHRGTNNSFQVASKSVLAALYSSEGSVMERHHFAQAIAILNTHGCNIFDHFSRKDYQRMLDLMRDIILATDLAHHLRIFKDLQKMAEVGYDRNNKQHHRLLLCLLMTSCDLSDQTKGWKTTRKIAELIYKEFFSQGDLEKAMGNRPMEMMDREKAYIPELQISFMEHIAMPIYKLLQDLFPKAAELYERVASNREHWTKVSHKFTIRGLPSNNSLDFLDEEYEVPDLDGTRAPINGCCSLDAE
In short: as §1

[3] = target: PDE3A1 (665–1141) (Homo sapiens, UniProt Q14432); assay: PDE enzymatic assay with 3H-cAMP or 3H-cGMP as substrates; assay type: biochemical
PDE3A1 (665–1141), sequence (Q14432 665-1141): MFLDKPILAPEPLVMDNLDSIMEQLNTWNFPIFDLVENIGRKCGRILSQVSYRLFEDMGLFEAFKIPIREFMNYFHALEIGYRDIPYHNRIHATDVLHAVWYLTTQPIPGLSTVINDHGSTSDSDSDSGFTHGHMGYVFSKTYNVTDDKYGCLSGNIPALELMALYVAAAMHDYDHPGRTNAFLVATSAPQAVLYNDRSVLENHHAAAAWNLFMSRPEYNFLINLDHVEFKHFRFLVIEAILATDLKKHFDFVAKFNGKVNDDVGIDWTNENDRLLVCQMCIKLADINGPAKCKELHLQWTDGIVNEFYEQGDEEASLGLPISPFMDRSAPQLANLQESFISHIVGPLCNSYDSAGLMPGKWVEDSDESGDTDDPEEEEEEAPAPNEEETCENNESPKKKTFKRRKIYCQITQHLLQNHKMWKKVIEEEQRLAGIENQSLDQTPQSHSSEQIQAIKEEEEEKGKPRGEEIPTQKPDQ
In short: (§2)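 PDE catalytic domains were incubated with 20 mM Tris-HCl pH 7.5, 10 mM MgCl2, 0.5 mM DTT and 3H-cAMP or 3H-cGMP (20–40k cpm/assay) for 15 min at room temperature. The reaction was stopped with 0.2 M ZnSO4, and product was precipitated with 0.2 N Ba(OH)2. Supernatant radioactivity was scintillation-counted. Nine inhibitor concentrations were tested; rolipram was the reference.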

[4] = target: PDE5A1 (535–860) (Homo sapiens, UniProt O76074); assay: PDE enzymatic assay with 3H-cAMP or 3H-cGMP as substrates; assay type: biochemical
In short: as §1

[5] = target: PDE7A1 (130–482) (Homo sapiens, UniProt Q13946); assay: as above; assay type: biochemical
PDE7A1 (130–482), sequence (Q13946 130-482): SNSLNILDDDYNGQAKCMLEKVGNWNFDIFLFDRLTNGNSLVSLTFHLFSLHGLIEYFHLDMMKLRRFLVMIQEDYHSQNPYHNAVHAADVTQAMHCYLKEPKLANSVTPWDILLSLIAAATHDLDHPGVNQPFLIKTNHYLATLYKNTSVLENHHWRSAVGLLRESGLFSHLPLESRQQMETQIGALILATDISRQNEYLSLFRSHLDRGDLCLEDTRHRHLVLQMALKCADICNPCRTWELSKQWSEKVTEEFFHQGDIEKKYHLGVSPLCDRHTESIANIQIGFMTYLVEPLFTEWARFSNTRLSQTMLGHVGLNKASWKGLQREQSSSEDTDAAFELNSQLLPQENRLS
In short: as §1

[6] = target: PDE8A1 (480–820) (Homo sapiens, UniProt O60658); assay: PDE enzymatic assay with 3H-cAMP or 3H-cGMP as substrates; assay type: biochemical
PDE8A1 (480–820), sequence (O60658 480-820): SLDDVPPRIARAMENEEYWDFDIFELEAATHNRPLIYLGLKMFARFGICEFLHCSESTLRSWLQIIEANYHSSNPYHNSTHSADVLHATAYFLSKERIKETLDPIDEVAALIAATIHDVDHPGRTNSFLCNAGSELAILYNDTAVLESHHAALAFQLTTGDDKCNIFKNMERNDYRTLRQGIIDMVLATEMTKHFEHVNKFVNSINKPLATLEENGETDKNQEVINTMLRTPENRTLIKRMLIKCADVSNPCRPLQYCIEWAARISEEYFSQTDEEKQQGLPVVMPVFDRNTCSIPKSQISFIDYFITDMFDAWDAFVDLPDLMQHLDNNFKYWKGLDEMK
In short: as §2

[7] = target: PDE9A1 (181–506) (Homo sapiens, UniProt O76083); assay: PDE enzymatic assay with 3H-cAMP or 3H-cGMP as substrates; assay type: biochemical
PDE9A1 (181–506), sequence (O76083 241-566): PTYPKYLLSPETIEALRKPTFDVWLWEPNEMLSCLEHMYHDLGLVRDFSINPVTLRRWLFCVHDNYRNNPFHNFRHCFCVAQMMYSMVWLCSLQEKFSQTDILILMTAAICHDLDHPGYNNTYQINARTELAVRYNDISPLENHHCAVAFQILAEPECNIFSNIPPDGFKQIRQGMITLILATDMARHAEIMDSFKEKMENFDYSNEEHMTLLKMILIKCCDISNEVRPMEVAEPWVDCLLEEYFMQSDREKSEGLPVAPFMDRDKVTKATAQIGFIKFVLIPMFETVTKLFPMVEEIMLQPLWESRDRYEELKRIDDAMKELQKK
In short: as §1

[8] = target: PDE10A2 (448–789) (Homo sapiens, UniProt Q9Y233); assay: PDE enzymatic assay with 3H-cAMP or 3H-cGMP as substrates; assay type: biochemical
PDE10A2 (448–789), sequence (Q9Y233 714-1055): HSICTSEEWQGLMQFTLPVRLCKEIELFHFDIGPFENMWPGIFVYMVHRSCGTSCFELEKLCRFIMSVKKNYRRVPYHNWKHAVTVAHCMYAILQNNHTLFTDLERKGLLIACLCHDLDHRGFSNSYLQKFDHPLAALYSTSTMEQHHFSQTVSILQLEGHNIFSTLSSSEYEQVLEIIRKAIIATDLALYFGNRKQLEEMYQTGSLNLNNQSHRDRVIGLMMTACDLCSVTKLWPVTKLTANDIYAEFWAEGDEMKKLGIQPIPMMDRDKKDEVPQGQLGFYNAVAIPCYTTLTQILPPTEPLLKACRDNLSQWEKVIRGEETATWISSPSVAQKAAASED
In short: as §2

[9] = target: T1, PDE11A4 (563–934) (Homo sapiens, UniProt Q9HCR9); assay: as above; assay type: biochemical
T1 sequence (Q9HCR9 563-933 limits assumed): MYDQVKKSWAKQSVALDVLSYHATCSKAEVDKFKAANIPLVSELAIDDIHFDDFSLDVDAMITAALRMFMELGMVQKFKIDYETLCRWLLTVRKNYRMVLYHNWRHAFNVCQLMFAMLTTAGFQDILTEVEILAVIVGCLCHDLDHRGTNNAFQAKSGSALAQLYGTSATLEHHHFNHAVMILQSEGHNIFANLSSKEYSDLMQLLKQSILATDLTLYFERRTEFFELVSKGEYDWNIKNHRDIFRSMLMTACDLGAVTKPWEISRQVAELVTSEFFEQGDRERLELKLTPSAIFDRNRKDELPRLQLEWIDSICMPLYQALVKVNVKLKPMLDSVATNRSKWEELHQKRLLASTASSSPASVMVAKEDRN
In short: as §2

[10] = Pharmacokinetic properties in mice; assay type: in vivo; conditions: 5 mg/kg
In short: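 Male ICR mice were dosed at 5 mg/kg. The stock dosing sample was 10 mg test compound in 10 ml saline containing 1% DMSO, 40% 2-hydroxypropyl-β-cyclodextrin and 6% Solutol HS 15. It was vortexed and sonicated until fully dissolved.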

[11] = test system: mice; assay: Object recognition test; assay type: in vivo; conditions: i.p. 30 min prior to the test; for memory in the object recognition test: Fig. 5A
In short: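 Male ICR mice (22–24 g) were housed at 22–23 °C on a 12-h light-dark cycle with free food and water. Test compound, rolipram or vehicle was given i.p. 30 min before testing. Mice were trained to tell a novel from a familiar object with a 24-hour delay. Exploration times (Tn, Tf) were recorded over 3 min. n = 8–9; one-way ANOVA with Dunnett's post hoc test.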

[12] = test system: mice; assay: Open-field test; assay type: in vivo
In short: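 Naive male ICR mice received test compound, rolipram or vehicle by i.p. injection. Thirty minutes later each was placed in the centre of an open-field box with its floor divided into 4 identical squares and explored for 5 min. Line crossings (all four paws over the line) and rears were counted. Means ± S.E., n = 8–9; one-way ANOVA with Dunnett's test.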

[13] = test system: PDE4D; conditions: read-out: IC50 against PDE4D; racemic Zl-n-91; cited from earlier work
[14] = test system: LPS-induced TNFa release; conditions: read-out: IC50 of LPS-induced TNFa release, cited from earlier work
[15] = test system: mice; conditions: at the same dose required for producing a memory-enhancing effect; cited from earlier work
[16] = doses of 0.01–0.5 mg/kg, 30 min after injection

PDE4B2B, sequence (Q07343 324-700): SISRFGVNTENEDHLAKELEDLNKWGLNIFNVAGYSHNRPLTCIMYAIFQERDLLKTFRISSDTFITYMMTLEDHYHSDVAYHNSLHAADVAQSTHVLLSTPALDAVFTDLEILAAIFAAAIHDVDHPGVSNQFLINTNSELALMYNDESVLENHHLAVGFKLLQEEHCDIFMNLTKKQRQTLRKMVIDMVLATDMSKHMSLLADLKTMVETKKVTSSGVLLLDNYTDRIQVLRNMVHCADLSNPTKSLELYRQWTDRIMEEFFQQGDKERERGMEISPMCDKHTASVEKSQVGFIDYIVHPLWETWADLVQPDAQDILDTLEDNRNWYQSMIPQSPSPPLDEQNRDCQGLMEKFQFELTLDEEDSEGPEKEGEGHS

- IC50 [1]: 0.02 ± 0.004 µM
- IC50 [2]: 83 ± 12 µM
- IC50 [3]: 46 ± 3 µM
- IC50 [4]: 130 ± 23 µM
- IC50 [5]: 17 ± 3 µM
- IC50 [6]: 8.6 ± 0.7 µM
- IC50 [7]: 84 ± 10 µM
- IC50 [8]: 16 ± 1 µM
- IC50 [9]: 23 ± 4 µM
SMILES: CC(C)CC(=O)c1ccc(OC(F)F)c(O[C@H]2CCOC2)c1 [(S)-Zl-n-91, 1-(4-(difluoromethoxy)-3-((tetrahydrofuran-3-yl)oxy)phenyl)-3-methylbutan-1-one]

- CL(F) ([10]; PO, male mice): 20.5 L/h/kg
- F (bioavailability) ([10]; PO, male mice): 33.3%
- AUC ([10]; male, ICR, mouse, plasma, iv): 0.728 µg·h/mL
- AUC(0-t) ([10]; male, ICR, mouse, plasma, iv): 0.725 µg·h/mL
- C0 ([10]; male, ICR, mouse, plasma, iv): 6.03 µg/mL
- MRT inf ([10]; male, ICR, mouse, plasma, iv): 20.4 min
- Vd ([10]; male, ICR, mouse, plasma, iv): 2.31 L/kg
- clearance ([10]; male, ICR, mouse, plasma, iv): 6.87 L/h/kg
- half-life ([10]; male, ICR, mouse, plasma, iv): 37.2 min
- AUC ([10]; male, ICR, mouse, plasma, po): 0.244 µg·h/mL
- AUC(0-t) ([10]; male, ICR, mouse, plasma, po): 0.241 µg·h/mL
- Cmax ([10]; male, ICR, mouse, plasma, po): 0.0965 µg/mL
- Tmax ([10]; male, ICR, mouse, plasma, po): 120 min
- Vd/F ([10]; male, ICR, mouse, plasma, po): 39.9 L/kg
- half-life ([10]; male, ICR, mouse, plasma, po): 81 min
- locomotor activity [12]: not altered
- line crossings [12, 16]: altered neither
- rears [12, 16]: altered neither
SMILES: CC(C)CC(=O)c1ccc(OC(F)F)c(OC2CCOC2)c1 (centres unmarked) [Zl-n-91, 1-(4-(difluoromethoxy)-3-((tetrahydrofuran-3-yl)oxy)phenyl)-3-methylbutan-1-one]
- memory in the object recognition test [11]: enhanced memory
- sedation ([12]; dose of 0.5 mg/kg): does not produce sedation
- IC50 [13]: 0.026 µM
- IC50 ([14]; whole blood cell): 0.04 µM

SMILES: COc1ccc([C@]2(C#N)CC[C@@H](C(=O)O)CC2)cc1OC1CCCC1 [cilomilast, reference compound]
- IC50 ([14]; whole blood): > 10 µM

SMILES: COc1ccc(C2CNC(=O)C2)cc1OC1CCCC1 (centres unmarked) [rolipram]
- increase of discrimination ratio (Tn-Tf)/(Tn+Tf) ([11]; 0.3 mg/kg, versus vehicle): about 4 times
- memory in the object recognition test [11]: enhanced memory
- locomotor activity [15]: decreased locomotor activity

Source: publication PMC6088244 (Biochemistry, 2018)
